Assay results: paper PMC10467613 (RSC Chemical Biology, 2023)

How the values were obtained:
[1] = molecular target: T1, HsIYD containing 2′-deoxyFMN (Homo sapiens, UniProt Q6PHW0, DEL2-31); assay: flavin fluorescence quenching titration; assay type: binding
T1 sequence (Q6PHW0 32-289): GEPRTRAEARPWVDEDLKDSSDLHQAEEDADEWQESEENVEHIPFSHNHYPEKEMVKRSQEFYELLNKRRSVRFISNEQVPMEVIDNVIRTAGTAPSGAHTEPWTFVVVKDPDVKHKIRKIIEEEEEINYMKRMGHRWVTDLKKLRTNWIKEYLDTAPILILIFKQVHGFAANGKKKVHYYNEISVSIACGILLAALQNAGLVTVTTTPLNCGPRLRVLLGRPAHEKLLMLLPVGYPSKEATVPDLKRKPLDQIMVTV
In short: (§1)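 Enzyme: human IYD lacking residues 2–31 (SUMO fusion, tag removed) or T. neapolitana IYD (C-terminal His6; dithionite wash first). FMN was stripped on a Ni column with up to 1.5 M guanidinium HCl, then reloaded with 200 μM 2′-deoxyFMN for 4 h at 4 °C. Ligand was titrated into 3 μM enzyme in 100 mM potassium phosphate pH 7.4 at 25 °C. Flavin fluorescence (ex 450/em 516 nm) was read 2 min after each addition. Kd was fitted from ΔF/F0 versus total enzyme and total ligand.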

[2] = molecular target: T2, TnIYD containing 2′-deoxyFMN (Thermotoga neapolitana, UniProt B9K712); assay: flavin fluorescence quenching titration; assay type: binding
T2 sequence (B9K712 1-186): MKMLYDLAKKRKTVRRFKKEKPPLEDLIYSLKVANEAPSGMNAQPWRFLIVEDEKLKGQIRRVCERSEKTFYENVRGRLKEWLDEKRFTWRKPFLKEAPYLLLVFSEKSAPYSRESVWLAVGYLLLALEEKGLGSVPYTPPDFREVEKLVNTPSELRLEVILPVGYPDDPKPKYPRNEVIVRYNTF
In short: as §1

Row | Kd [2] | Compound | Kd [1]
1 | – | N[C@@H](Cc1ccc(O)c(F)c1)C(=O)O [F-Tyr, 3-Fluoro-L-tyrosine] | 1500 ± 70 µM
2 | 6.3 ± 0.7 µM | COc1ccc(C[C@H](N)C(=O)O)cc1I [O-Me I-Tyr] | –
